{
  "source": "paper PMC5963734",
  "about": "(Neuron, 2018)",
  "system": "PSD-95 - α-actinin interaction",
  "experiment": "Competition of co-IP of α-actinin with PSD-95 from brain lysates",
  "design": "species or system rat",
  "details": "added to Triton X-100 brain lysate during IP of PSD-95; Figure 3D",
  "how_it_was_run": "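Adult rat brain (1 g) homogenised on ice in buffer A (150 mM NaCl, 10 mM HEPES, 10 mM EDTA, 10 mM EGTA, pH 7.4) with protease inhibitors and 1% Triton X-100, then cleared at 250,000 × g for 30 min. Competitors added: PSD-95 peptide 1-13, GST-PSD-95 1-64, peptide 15-36, or Ca2+ plus CaM. Per IP, 1 mg protein, 1 μg PSD-95 antibody and protein G-Sepharose, 4 h at 4 °C; three washes.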",
  "data": [
    {"molecule": "GST-PSD-95 1-64 (N-term): GST fusion protein of the N-terminal 64 residues of PSD-95 (protein, left off: GST, N-terminal, kept) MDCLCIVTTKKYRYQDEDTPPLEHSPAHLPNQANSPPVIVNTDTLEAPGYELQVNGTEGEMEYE", "values": [
      {"measurement": "disruption of co-IP of α-actinin with PSD-95", "result": "disrupted"}
    ]}
  ]
}
